Assay results: article PMC9371903 (Nucleic Acids Research, 2022)

Experiments:
[1] = system: PML-NBs in IMR90 normal human fibroblasts (control vector or activated RAS); assay: PML-NB formation by anti-PML immunofluorescence; assay type: cell-based; conditions: 24h treatment, 5 μM pyrithione
Method in brief: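 IMR90 fibroblasts in pyruvate-free DMEM with 10% FBS and 1% penicillin/streptomycin, transduced with retroviral pBABE control or pBABE-RAS-V12. On day 6, plated on coverslips and treated next day for 24 h with vehicle, 5 μM pyrithione or 1 μM TPEN. Cells fixed in 4% PFA, permeabilised with 0.4% Triton X-100 and 0.1 M glycine, then blocked in 3% BSA. Anti-PML (1/250, overnight, 4°C), Alexa 568 secondary, DAPI. PML-NBs per cell and PML-NBs >1 μm counted.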

[2] = target: SUMO1 (residues 2–97 of human SUMO1 with a C52A substitution) (Homo sapiens, UniProt P63165, C52A); assay: ITC binding to SUMO1
[3] = target: ΔN-SUMO1 (residues 17–97 of human SUMO1) (Homo sapiens, UniProt P63165, C52A); assay: ITC binding to ΔN-SUMO1; conditions: ΔN-SUMO1, 20 mM Tris–HCl pH 7.4, 25°C
[4] = target: UBC9 (residues 2-158 of human UBC9) (human, UniProt P63279 2-158); assay: ITC
[5] = target: ΔN-SUMO2 (residues 14-93) (human, UniProt P61956 14-93, C48A); assay: ITC
[6] = target: SUMO2 (residues 2-93 of human SUMO2 with a C48A substitution) (human, UniProt P61956 2-93, C48A); assay: ITC
Sequence of SUMO2 (residues 2-93 of human SUMO2 with a C48A substitution) (P61956 2-93 C48A): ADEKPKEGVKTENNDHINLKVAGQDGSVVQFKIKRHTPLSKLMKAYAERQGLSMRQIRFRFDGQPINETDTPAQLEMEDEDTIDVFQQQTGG

Sequence of ΔN-SUMO2 (residues 14-93) (P61956 14-93 C48A): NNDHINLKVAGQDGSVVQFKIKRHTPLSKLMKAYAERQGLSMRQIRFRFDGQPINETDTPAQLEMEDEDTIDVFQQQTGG
Sequence of UBC9 (residues 2-158 of human UBC9) (P63279 2-158): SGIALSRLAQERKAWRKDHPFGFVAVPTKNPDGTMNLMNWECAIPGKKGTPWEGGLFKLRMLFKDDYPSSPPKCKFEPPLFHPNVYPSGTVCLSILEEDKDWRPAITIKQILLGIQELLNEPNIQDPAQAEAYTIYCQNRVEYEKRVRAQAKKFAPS

Molecule: [O-][n+]1ccccc1S [pyrithione]
- formation of PML-NBs ([1]; Ras-expressing (senescent) IMR90 cells): induces significantly the formation of PML-NBs
- formation of PML-NBs ([1]; vector-control IMR90 cells): only a marginal increase

Molecule: UBC9: residues 2–158 of human UBC9; E2 SUMO conjugating enzyme
- Kd ([2]; ITC, SUMO1, 20 mM Tris–HCl pH 7.4, 25°C): 29 ± 11 nM
- fold stronger binding to SUMO1 in comparison to ΔN-SUMO1 ([2]; ratio of ITC KD values, 20 mM Tris–HCl pH 7.4): roughly 2.5 fold
- Kd [3]: 73 ± 15 nM

B1: ΔN-SUMO1 (residues 17-97 of human SUMO1) (domain or fragment, UniProt P63165 17-97, looked up)
chain: KEGEYIKLKVIGQDSSEIHFKVKMTTHLKKLKESYAQRQGVPMNSLRFLFEGQRIADNHTPKELGMEEEDVIEVYQEQTGG
- Kd [4]: 73 ± 15 nM

Molecule: YKTSVATQADPEEIIVLDDDD [Daxx-SIM-2SD (Daxx-SIM with S/D substitutions at positions 737 and 739)]
- Kd [5]: 510 ± 110 nM
- Kd [6]: 1000 ± 100 nM
